# High-throughput results deposited in PubChem BioAssay by several laboratories.
# ANO1 block – blocks the mouse calcium-activated chloride channel TMEM16A; HEK293 TMEM16A/YFP iodide influx fluorescence, ionomycin; normalized B-score (activity score, 25-100; higher = stronger inhibition) at 10 µM; 1.2% of 310,000 active;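 active = ratio plate-corrected score three or more library SD toward inhibition, starting fluorescence score within five deviations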;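 note: score derived from kinetic fluorescence span divided by baseline fluorescence per well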
# Target sequence (Q8BHY3 whole entry, looked up): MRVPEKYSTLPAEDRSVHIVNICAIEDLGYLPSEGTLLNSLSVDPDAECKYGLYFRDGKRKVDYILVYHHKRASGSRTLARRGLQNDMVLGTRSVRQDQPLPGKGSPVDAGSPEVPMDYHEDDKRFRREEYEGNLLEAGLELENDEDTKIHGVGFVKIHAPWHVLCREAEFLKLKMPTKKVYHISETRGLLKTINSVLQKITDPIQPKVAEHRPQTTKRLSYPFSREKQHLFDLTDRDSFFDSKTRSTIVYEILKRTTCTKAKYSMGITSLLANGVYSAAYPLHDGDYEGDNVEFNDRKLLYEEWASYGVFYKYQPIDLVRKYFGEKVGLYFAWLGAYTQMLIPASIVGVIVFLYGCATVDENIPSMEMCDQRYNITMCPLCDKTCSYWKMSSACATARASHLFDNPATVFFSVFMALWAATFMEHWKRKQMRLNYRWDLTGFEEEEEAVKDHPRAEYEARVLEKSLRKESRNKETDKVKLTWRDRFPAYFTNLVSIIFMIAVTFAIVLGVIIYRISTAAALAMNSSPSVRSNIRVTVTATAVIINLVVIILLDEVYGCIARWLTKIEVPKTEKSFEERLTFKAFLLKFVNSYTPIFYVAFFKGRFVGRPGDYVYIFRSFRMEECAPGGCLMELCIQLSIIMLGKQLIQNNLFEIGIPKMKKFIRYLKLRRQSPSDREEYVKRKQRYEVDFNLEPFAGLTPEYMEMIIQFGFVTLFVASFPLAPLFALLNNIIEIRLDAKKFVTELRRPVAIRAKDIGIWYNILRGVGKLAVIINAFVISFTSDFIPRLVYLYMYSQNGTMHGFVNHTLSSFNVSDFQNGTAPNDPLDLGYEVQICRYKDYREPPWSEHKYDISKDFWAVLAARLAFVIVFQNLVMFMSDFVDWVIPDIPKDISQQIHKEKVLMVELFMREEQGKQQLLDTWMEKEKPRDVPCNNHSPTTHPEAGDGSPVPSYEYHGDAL
# HTR2A ag – agonists of mouse serotonin 5-HT2A receptor (HTR2A); AID 624169; activation, % at 7.6 µM; P35363; CHO-K1 mHTR2A beta-arrestin complementation, luminescence; percent of 30 µM serotonin response; 0.66% of 360,000 active;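 active = activation above a run cutoff, the mean activation of all tested compounds plus 3 SD, cut at about 14% in these data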;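 note: 0% = plate median of compound wells and 100% = 30 µM serotonin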
# MC4R ag barr – human MC4R agonism via beta-arrestin; U2OS MC4R beta-arrestin complementation, luminescence; percent of melanotan II response, DMSO zero; activation, % at 8.9 µM; 0.98% of 360,000 active;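 active = activation above a per-plate cutoff, the mean activation of sample wells on that plate plus 3 SD, cut at about 8% in these data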
# MC4R antagonist – human MC4R antagonism in cAMP assay; MC4R-expressing cells, MTII-stimulated cAMP, LANCE TR-FRET; inhibition, % at 6.5 µM; 0.48% of 360,000 active;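 active = inhibition above its plate's cutoff, the mean of tested wells on that plate plus 3 SD, cut at about 29% in these data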;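 note: 0% = Melanotan II alone and 100% = Melanotan II plus saturating MCL0020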
#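 Assay system: human MC4R-expressing U2OS cells; reagent: Melanotan II stimulation of cells; dosing: 6.5 µM single dose; timing: compound 30 min, challenge 1 h, detection 1 h; signal: TR-FRET cAMP assay; replicates: one well per compound, no replicates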
# TMEM16A act – activates or potentiates the mouse TMEM16A chloride channel; 0.3% of 340,000 active; Q8BHY3; HEK293 TMEM16A/YFP-H148Q/I152L, iodide quench fluorescence; stronger effect = lower value; B-score at 10 µM;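 active = fluorescence-ratio B-score plate-corrected deviation score at least 3 library SD below zero, with starting fluorescence score within 5 deviations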;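 note: channel opened by trigger with iodide after compound preincubation; score built on the fluorescence ratio of max minus min over baseline; more negative score means more quench and so TMEM16A activation or potentiation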
# MIN6 prolif – induces beta-cell replication in MIN6 cells. MIN6 cells proliferation, ATPlite luminescence, 48 h; cells starved in 0.2% serum; 100% = growth in 10% serum. proliferation, % at 10 µM. 0.29% of 330,000 active;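 active = compounds whose signal lies at least 3.5 SD above the mean of all wells on their plate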;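 note: 0% = DMSO-treated cells in low-serum medium and 100% = 10% serum control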
# MC4R barr ag – human MC4R beta-arrestin agonism confirmation; shares compounds with MC4R ag barr; U2OS MC4R beta-arrestin recruitment, luminescence; scaled DMSO 0%, Melanotan II 100%; activation, % at 8.9 µM; 31% of 2,400 active; AID 602192;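 active = mean activation across replicates above the hit cutoff set in the earlier primary screen, cut at about 8% in these data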
# MOR DOR agonist – activates mu-delta opioid heterodimer, MC4R agonist counter-screen. shares compounds with MC4R ag barr. U2OS PathHunter beta-arrestin, beta-gal luminescence; percent of deltorphin B response, DMSO zero. activation, % at 9.2 µM. 5.8% of 2,400 active;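 active = mean activation across replicates exceeds the hit threshold derived in the earlier primary screen, cut at about 18% in these data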;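 note: 100% = deltorphin B at 0.9 µM final and 0% = DMSO alone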
# * hit, by the source's call; i = inactive; . = not tested or not shown. This is a sample that favours compounds with a hit; in the whole collection about 3.4% have one here.
SMILES,ANO1 block,HTR2A ag,MC4R ag barr,MC4R antagonist,TMEM16A act,MIN6 prolif,MC4R barr ag,MOR DOR agonist
CN(c1ccccc1)c1nc(N)c([N+](=O)[O-])c(NCc2ccccc2)n1,i,-2.6,1.6,-1.9,i,-2.8,.,.
CCOC(=O)c1c(NC(=O)CSc2nnc(-c3ccco3)o2)sc(C)c1C,i,-1.9,0.6,-9.6,i,3.0,.,.
COCC(=O)N1C[C@H]2CON(C)[C@H]2C[C@H]1c1ccc(N2CCCCC2)cc1,.,0.3,.,.,.,.,.,.
COC(=O)N/N=C\c1cc2c(cc1Br)OCO2,i,-3.8,3.0,21.9,i,0.9,.,.
COC(=O)c1ccc(OC(=O)CS(=O)c2ccccc2[N+](=O)[O-])cc1 (centres undefined),i,-0.5,-2.4,25.3,i,1.9,.,.
COc1ccc(OC)c(-c2cc(C(=O)NCc3ccc(Cl)cc3)no2)c1,i,1.7,10.4*,23.8,i,-2.9,1.3,2.1
CC(C)(C)n1nnnc1C(c1cc2ccccc2o1)N1CCOCC1 (centres undefined),.,7.4,.,.,.,.,.,.
COc1ccc(CNC(=O)CCCCCn2c(SCC#N)nc3cc4c(cc3c2=O)OCO4)cc1,i,0.3,19.3*,8.3,i,-3.7,-1.5,3.4
COc1ccccc1-c1cc(C(=O)Nc2cc(C)nn2-c2ccccc2)no1,i,-7.7,9.9*,2.0,i,-3.6,-2.4,4.5
COc1ccccc1OCC(=O)Nc1ccc(NC(=O)COc2ccccc2OC)cc1,i,-1.9,18.4*,-1.8,i,-2.4,23.2*,17.1
O=C(N/N=C\c1ccccc1F)c1ccc(-c2ccccc2)cc1,i,-8.2,16.1*,0.2,i,-3.5,5.7,8.7
Cc1cc(=O)n2[nH]c(C)c(-c3ccccc3)c2n1,i,-0.5,-0.8,7.0,i,-1.6,.,.
CCCCc1ccc(NS(=O)(=O)c2cccs2)cc1,i,5.3,17.4*,15.0,i,-4.1,8.5*,6.8
COc1ccc(OC)c(NC(=O)c2cc(-c3cc(C)cc(C)c3O)n[nH]2)c1,i,-2.5,19.6*,8.9,i,-1.9,0.7,6.5
O=C(c1cccc(S(=O)(=O)Nc2ccccc2Cl)c1)N1CCCCCC1,i,-3.2,-3.0,15.0,i,-1.6,.,.
CCc1ccc(CN(Cc2cccnc2)C(=O)/C=C/c2ccc(OC)cc2)cc1,i,5.4,0.9,1.1,i,-4.2,.,.
CCCCCCCCC[n+]1cccc2c3ccccc3ccc21,100*,6.8,12.8*,-12.4,i,-7.6,8.4*,6.8
Cc1ccc(N=N/C(=C\O)C(=O)c2ccc(Cl)cc2)cc1,i,10.0,1.9,-5.4,i,-5.4,.,.
Cc1ccc(C(=O)Nc2ccc(C(=O)/C=C/c3cccs3)cc2)cc1,i,-6.8,28.3*,9.2,i,-2.5,2.1,5.8
COc1ccc(OC)c(-c2c3c([nH]c(=S)c2C#N)CCCC3)c1,i,-3.3,0.0,8.0,i,1.6,.,.
CC(=O)c1nn(-c2ccccc2)cc1C(=O)c1cccc(Br)c1,i,2.9,9.8*,-0.1,i,-0.7,11.8*,5.0
COC(=O)c1c(NC(=O)CC2SC(N)=NC2=O)sc2c1CCC(C(C)(C)C)C2 (centres undefined),i,7.5,10.4*,-1.2,i,0.0,17.5*,2.3
COc1ccc(C(=O)Nc2ccccc2-c2nnn(CC(=O)NCc3ccco3)n2)cc1,i,-1.5,10.8*,12.2,i,0.0,10.1*,8.1
COc1ccc(C=C2SC(=S)N(CCCN3CCOCC3)C2=O)c(OC)c1,.,2.8,15.0*,6.8,.,.,4.9,21.0*
Cc1ccc(C(=O)NC2CCCc3c2cnn3-c2ccc(F)cc2F)cn1 (centres undefined),i,7.9,1.7,5.9,i,-7.0,.,.
SMILES,ANO1 block,HTR2A ag,MC4R ag barr,MC4R antagonist,TMEM16A act,MIN6 prolif,MC4R barr ag,MOR DOR agonist
COc1ccc(NC(=O)CSc2ccc3c(c2)OCCO3)cc1S(N)(=O)=O,.,0.6,-2.3,-3.9,i,-1.4,.,.
COc1ccc(NC(=O)C2Cc3c(-c4cccc(F)c4)ccnc3O2)cn1 (centres undefined),.,1.2,-0.2,6.5,.,.,.,.
CC1CC(C)CN(C(=O)c2cccc(S(=O)(=O)NCc3ccccc3)c2)C1 (centres undefined),.,4.2,-2.5,10.2,i,-0.8,.,.
CCc1cc2cc(C)ccc2nc1SCC(=O)NC1CCCC1,i,0.9,10.9*,4.8,i,-3.1,-0.6,7.9
Cc1cccc(N(C)C(=O)c2cc(S(=O)(=O)N3CCCC3)cn2C)c1,i,-0.3,1.2,12.4,i,0.8,.,.
Cc1ccc(S(=O)(=O)NC(=O)COc2ccc([N+](=O)[O-])cc2)cc1,i,1.4,-2.5,2.8,i,3.8,.,.
COc1cccc(-c2cnc3c(NC=O)cc(-c4ccc(O)c(OC)c4)cn23)c1,.,2.5,30.3*,-4.5,.,.,30.4*,4.0
O=C(/C(=N/N=C/c1ccc(O)c(O)c1)c1ccccc1)c1ccccc1,i,-1.8,10.1*,17.0,i,0.0,2.9,11.4
CC(=O)Nc1cc(-c2ccc(S(C)(=O)=O)cc2)cn2c(-c3ccc(F)cc3)cnc12,.,2.8,1.7,9.8,.,.,.,.
CCCCCc1ccc(OCCC[n+]2ccccc2)c(CCCCC)c1,i,-7.8,15.0*,18.2,i,-4.1,4.5,8.4
CCCc1c(C(=O)NNc2cc(C(F)(F)F)ccc2Cl)cnn1-c1ccccc1,i,-0.6,27.0*,2.7,i,0.0,5.8,6.5
COC(=O)C1=C(C)N(Cc2ccccc2)C(=NCc2ccccc2)N[C@H]1c1ccccc1,.,-1.7,3.9,2.2,i,-5.6,.,.
Cc1ccc(C(=O)N/N=C\c2cc3c(cc2Br)OCO3)s1,i,-1.7,12.1*,1.6,i,0.0,10.4*,7.5
